Reference: ChEMBL document CHEMBL4184148 (Bioorg Med Chem Lett, 2017)
Activity calls are given as the source filed them. The calls are words filed in the database; no cut-off is given here.

Assays:
Aurora kinase B [1] = target: T1, Aurora kinase B (Homo sapiens, UniProt Q96GD4); assay: Inhibition of recombinant full length His-tagged human Aurora B expressed in baculovirus expression system by Z'LYTE assay
Summary of the method: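 Z'LYTE biochemical kinase assay run at the Km ATP concentration for each kinase. IC50 was determined and reported ± standard error.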

Aurora kinase C = target: T2, Aurora kinase C (Homo sapiens, UniProt Q9UQB9); assay: Inhibition of recombinant full length GST-tagged human Aurora C expressed in baculovirus expression system by Z'LYTE assay
T2 sequence (Q9UQB9 whole entry): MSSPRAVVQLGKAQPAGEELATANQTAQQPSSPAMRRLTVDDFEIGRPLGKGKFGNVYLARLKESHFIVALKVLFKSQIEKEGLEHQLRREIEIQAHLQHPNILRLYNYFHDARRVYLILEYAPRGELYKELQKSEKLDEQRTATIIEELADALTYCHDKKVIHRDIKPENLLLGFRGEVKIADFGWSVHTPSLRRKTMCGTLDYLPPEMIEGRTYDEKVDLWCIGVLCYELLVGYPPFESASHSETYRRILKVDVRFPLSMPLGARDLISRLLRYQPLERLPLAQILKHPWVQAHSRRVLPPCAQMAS
Summary of the method: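 Biochemical IC50 from a Z'LYTE kinase assay, with ATP at the Km for each kinase. Values are reported with standard error.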

Aurora kinase B [2] = target: T1, Aurora kinase B; assay: Inhibition of Aurora B in human HCT116 cells assessed as reduction in histone H3 phosphorylation at S10 residues after 4 hrs by Western blot analysis; format: cell-based
Summary of the method: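 Cells were exposed to compound in dose-response for 4 h, then lysed for western blotting of histone H3 pS10. The cellular EC50 was derived from the dose-response curves. Three replicate experiments were run.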

HCT-116 [3] = assay: Cytotoxicity against human HCT116 cells assessed as reduction in cell viability after 72 hrs by CellTiter-Glo assay; format: functional, cell-based; details: HCT-116, 72 h
Summary of the method: (§1)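 Cells were treated across a dose-response range for 72 h, and viability was read by CellTiter-Glo luminescence. Measurements were made in triplicate and reported with standard error.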

HeLa = assay: Cytotoxicity against human HeLa cells assessed as reduction in cell viability after 72 hrs by CellTiter-Glo assay; format: functional, cell-based; summary of the method: as §1
HEK293 = assay: Cytotoxicity against human HEK293 cells assessed as reduction in cell viability after 72 hrs by CellTiter-Glo assay; format: cell-based; details: HEK293, 72 h; summary of the method: as §1
PC-3 = assay: Cytotoxicity against human PC3 cells assessed as reduction in cell viability after 72 hrs by CellTiter-Glo assay; format: functional, cell-based; details: PC-3, 72 h; summary of the method: as §1
HCT-116 [4] = assay: Induction of cell cycle arrest in human HCT116 cells assessed as accumulation of 4N DNA content at 500 nM after 48 hrs by propidium iodide staining-based flow cytometry; format: functional

T1 sequence (Q96GD4 whole entry): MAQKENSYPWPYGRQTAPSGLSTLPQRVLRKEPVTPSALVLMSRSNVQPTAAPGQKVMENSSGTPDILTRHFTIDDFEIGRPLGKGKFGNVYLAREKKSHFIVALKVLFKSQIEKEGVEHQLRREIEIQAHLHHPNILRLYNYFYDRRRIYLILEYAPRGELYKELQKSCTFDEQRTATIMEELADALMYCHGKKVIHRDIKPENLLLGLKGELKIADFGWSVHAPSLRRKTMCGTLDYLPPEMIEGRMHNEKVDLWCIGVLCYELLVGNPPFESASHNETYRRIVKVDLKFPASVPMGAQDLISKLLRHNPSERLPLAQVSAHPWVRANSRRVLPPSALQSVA

## CCOC(=O)c1[nH]cc2c1NC1=C(C(=O)CCC1)[C@H]2c1cccc(Oc2nc3ccccc3[nH]2)c1
Aurora kinase B [1]
  IC50: 34 nM
Aurora kinase C
  IC50: 91 nM
Aurora kinase B [2]
  EC50: 27 nM
HCT-116 [3]
  IC50: 3710 nM
HeLa
  IC50: 6.11 nM
HEK293
  IC50: 5860 nM
PC-3
  IC50: > 10000 nM
HCT-116 [4]
  Activity: Active
